Test results from ChEMBL document CHEMBL1687802, “An RpoB mutation confers dual heteroresistance to daptomycin and vancomycin in Staphylococcus aureus” (2010).
Values after ≈ are worked out from the molar mass of the structure shown.

What was measured:
Staphylococcus aureus [1] = assay: Antimicrobial activity against methicillin-resistant Staphylococcus aureus 10*3d1 harboring hypothetical protein SA1826 14A mutant and rpoB 621A mutant after 24 hrs by Etest method; assay type: functional; conditions: 10*3d1, 24 h
Summary of the method: (§1)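 Etest MICs (daptomycin, vancomycin, oxacillin, rifampin) on Mueller-Hinton agar, with the daptomycin medium supplemented with 50 mg/liter Ca2+. Plates were swabbed from a 0.5 McFarland suspension, strips were applied 10 min later, and plates were read after 24 h at 37°C. Strains were pKOR1 allelic-replacement mutants or revertants of N315ΔIP (mecI-inactivated, beta-lactamase plasmid cured) or 10*3d1, grown in BHI broth at 37°C.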

Staphylococcus aureus [2] = assay: Antimicrobial activity against methicillin-resistant Staphylococcus aureus N315deltaIP after 24 hrs by Etest method; assay type: functional; summary of the method: as §1
Staphylococcus aureus [3] = assay: Antimicrobial activity against methicillin-resistant Staphylococcus aureus 10*3d1 harboring rpoB 621E mutation after 24 hrs by Etest method; conditions: 10*3d1, 24 h
Staphylococcus aureus [4] = assay: Antimicrobial activity against methicillin-resistant Staphylococcus aureus 10*3d1 harboring hypothetical protein SA1826 14E mutant gene after 24 hrs by Etest method; assay type: functional; conditions: 10*3d1, 24 h; summary of the method: as §1
Staphylococcus aureus [5] = assay: Antimicrobial activity against methicillin-resistant Staphylococcus aureus N315deltaIP harboring hypothetical protein SA1826 14E mutant gene after 24 hrs by Etest method; assay type: functional; summary of the method: as §1
Staphylococcus aureus [6] = assay: Antimicrobial activity against methicillin-resistant Staphylococcus aureus N315deltaIP harboring hypothetical protein SA1826 14A mutant after 24 hrs by Etest method; assay type: functional; summary of the method: as §1
Staphylococcus aureus [7] = assay: Antimicrobial activity against methicillin-resistant Staphylococcus aureus 10*3d1 harboring hypothetical protein SA1826 14A mutant gene after 24 hrs by Etest method; assay type: functional; conditions: 10*3d1, 24 h; summary of the method: as §1
Staphylococcus aureus [8] = assay: Antimicrobial activity against methicillin-resistant Staphylococcus aureus 10*3d1 harboring hypothetical protein SA1826 14A(-) and rpoB 621E mutant gene after 24 hrs by Etest method; assay type: functional; conditions: 10*3d1, 24 h; summary of the method: as §1
Staphylococcus aureus [9] = assay: Antimicrobial activity against methicillin-resistant Staphylococcus aureus N315deltaIP harboring rpoB 621A mutant after 24 hrs by Etest method
Staphylococcus aureus [10] = assay: Antimicrobial activity against methicillin-resistant Staphylococcus aureus N315deltaIP harboring rpoB A621E mutant gene after 24 hrs by Etest method; assay type: functional; summary of the method: as §1
Staphylococcus aureus [11] = assay: Antimicrobial activity against vancomycin-intermediate Staphylococcus aureus MU50 by Etest method; assay type: functional
Staphylococcus aureus [12] = assay: Antimicrobial activity against vancomycin-susceptible Staphylococcus aureus MU50-P35 by Etest method
Staphylococcus aureus [13] = assay: Antimicrobial activity against vancomycin-intermediate Staphylococcus aureus MU50-PR selected at 4 mg/L of vancomycin by Etest method; assay type: functional
Staphylococcus aureus [14] = assay: Antimicrobial activity against vancomycin-intermediate Staphylococcus aureus MI by Etest method; assay type: functional
Staphylococcus aureus [15] = assay: Antimicrobial activity against vancomycin-intermediate Staphylococcus aureus MI-PR selected at 4 mg/L of vancomycin by Etest method; assay type: functional
Staphylococcus aureus [16] = assay: Antimicrobial activity against vancomycin-susceptible Staphylococcus aureus MI-P84 by Etest method
Staphylococcus aureus [17] = assay: Antimicrobial activity against vancomycin-intermediate Staphylococcus aureus MI-P84 selected at 4 mg/L of compound by Etest method
Staphylococcus aureus [18] = assay: Antimicrobial activity against vancomycin-intermediate Staphylococcus aureus MI-PR selected at 4 mg/L of compound by Etest method
Staphylococcus aureus [19] = assay: Antimicrobial activity against vancomycin-intermediate Staphylococcus aureus MU50-P35 selected at 4 mg/L of compound by Etest method
Staphylococcus aureus [20] = assay: Antimicrobial activity against vancomycin-intermediate Staphylococcus aureus MU50-PR selected at 4 mg/L of compound by Etest method

SMILES: CO[C@H]1/C=C/O[C@@]2(C)Oc3c(C)c(O)c4c(O)c(c(/C=N/N5CCN(C)CC5)c(O)c4c3C2=O)NC(=O)/C(C)=C\C=C\[C@H](C)[C@H](O)[C@@H](C)[C@@H](O)[C@@H](C)[C@H](OC(C)=O)[C@@H]1C [RIFAMPIN]
- MIC (Staphylococcus aureus [1]): 0.006 µg/mL (≈ 0.00729 µM)
- MIC (Staphylococcus aureus [2]): 0.006 µg/mL (≈ 0.00729 µM)
- MIC (Staphylococcus aureus [3]): 0.006 µg/mL (≈ 0.00729 µM)
- MIC (Staphylococcus aureus [4]): 0.006 µg/mL (≈ 0.00729 µM)
- MIC (Staphylococcus aureus [5]): 0.006 µg/mL (≈ 0.00729 µM)
- MIC (Staphylococcus aureus [6]): 0.006 µg/mL (≈ 0.00729 µM)
- MIC (Staphylococcus aureus [7]): 0.006 µg/mL (≈ 0.00729 µM)
- MIC (Staphylococcus aureus [8]): 0.006 µg/mL (≈ 0.00729 µM)
- MIC (Staphylococcus aureus [9]): 0.006 µg/mL (≈ 0.00729 µM)
- MIC (Staphylococcus aureus [10]): 0.006 µg/mL (≈ 0.00729 µM)

SMILES: CCCCCCCCCC(=O)N[C@@H](Cc1c[nH]c2ccccc12)C(=O)N[C@H](CC(N)=O)C(=O)N[C@@H](CC(=O)O)C(=O)N[C@@H]1C(=O)NCC(=O)N[C@@H](CCCN)C(=O)N[C@@H](CC(=O)O)C(=O)N[C@H](C)C(=O)N[C@@H](CC(=O)O)C(=O)NCC(=O)N[C@H](CO)C(=O)N[C@@H]([C@H](C)CC(=O)O)C(=O)N[C@@H](CC(=O)c2ccccc2N)C(=O)O[C@@H]1C
- MIC (Staphylococcus aureus [1]): 0.25 µg/mL (≈ 0.154 µM)
- MIC (Staphylococcus aureus [2]): 0.38 µg/mL (≈ 0.234 µM)
- MIC (Staphylococcus aureus [3]): 2 µg/mL (≈ 1.23 µM)
- MIC (Staphylococcus aureus [11]): 2 µg/mL (≈ 1.23 µM)
- MIC (Staphylococcus aureus [4]): 1.5 µg/mL (≈ 0.926 µM)
- MIC (Staphylococcus aureus [5]): 0.25 µg/mL (≈ 0.154 µM)
- MIC (Staphylococcus aureus [12]): 0.5 µg/mL (≈ 0.309 µM)
- MIC (Staphylococcus aureus [13]): 2 µg/mL (≈ 1.23 µM)
- MIC (Staphylococcus aureus [6]): 0.25 µg/mL (≈ 0.154 µM)
- MIC (Staphylococcus aureus [14]): 2 µg/mL (≈ 1.23 µM)
- MIC (Staphylococcus aureus [15]): 2 µg/mL (≈ 1.23 µM)
- MIC (Staphylococcus aureus [7]): 1.5 µg/mL (≈ 0.926 µM)
- MIC (Staphylococcus aureus [16]): 0.5 µg/mL (≈ 0.309 µM)
- MIC (Staphylococcus aureus [8]): 1.5 µg/mL (≈ 0.926 µM)
- MIC (Staphylococcus aureus [9]): 0.25 µg/mL (≈ 0.154 µM)
- MIC (Staphylococcus aureus [10]): 1.5 µg/mL (≈ 0.926 µM)

SMILES: CN[C@H](CC(C)C)C(=O)N[C@H]1C(=O)N[C@@H](CC(N)=O)C(=O)N[C@H]2C(=O)N[C@H]3C(=O)N[C@H](C(=O)N[C@H](C(=O)O)c4cc(O)cc(O)c4-c4cc3ccc4O)[C@H](O)c3ccc(c(Cl)c3)Oc3cc2cc(c3O[C@@H]2O[C@H](CO)[C@@H](O)[C@H](O)[C@H]2O[C@H]2C[C@](C)(N)[C@H](O)[C@H](C)O2)Oc2ccc(cc2Cl)[C@H]1O [VANCOMYCIN]
- MIC (Staphylococcus aureus [1]): 0.75 µg/mL (≈ 0.518 µM)
- MIC (Staphylococcus aureus [2]): 0.5 µg/mL (≈ 0.345 µM)
- MIC (Staphylococcus aureus [3]): 3 µg/mL (≈ 2.07 µM)
- MIC (Staphylococcus aureus [11]): 6 µg/mL (≈ 4.14 µM)
- MIC (Staphylococcus aureus [17]): 1 µg/mL (≈ 0.69 µM)
- MIC (Staphylococcus aureus [4]): 3 µg/mL (≈ 2.07 µM)
- MIC (Staphylococcus aureus [5]): 0.5 µg/mL (≈ 0.345 µM)
- MIC (Staphylococcus aureus [6]): 0.5 µg/mL (≈ 0.345 µM)
- MIC (Staphylococcus aureus [14]): 7 µg/mL (≈ 4.83 µM)
- MIC (Staphylococcus aureus [18]): 6 µg/mL (≈ 4.14 µM)
- MIC (Staphylococcus aureus [7]): 3 µg/mL (≈ 2.07 µM)
- MIC (Staphylococcus aureus [8]): 3 µg/mL (≈ 2.07 µM)
- MIC (Staphylococcus aureus [9]): 0.25 µg/mL (≈ 0.173 µM)
- MIC (Staphylococcus aureus [19]): 2 µg/mL (≈ 1.38 µM)
- MIC (Staphylococcus aureus [20]): 6 µg/mL (≈ 4.14 µM)
- MIC (Staphylococcus aureus [10]): 3 µg/mL (≈ 2.07 µM)

SMILES: Cc1onc(-c2ccccc2)c1C(=O)N[C@@H]1C(=O)N2[C@@H]1SC(C)(C)[C@@H]2C(=O)O [OXACILLIN]
- MIC (Staphylococcus aureus [1]): > 256 µg/mL
- MIC (Staphylococcus aureus [2]): 48 µg/mL (≈ 120 µM)
- MIC (Staphylococcus aureus [3]): > 256 µg/mL
- MIC (Staphylococcus aureus [4]): > 256 µg/mL
- MIC (Staphylococcus aureus [5]): > 256 µg/mL
- MIC (Staphylococcus aureus [6]): > 256 µg/mL
- MIC (Staphylococcus aureus [7]): > 256 µg/mL
- MIC (Staphylococcus aureus [8]): > 256 µg/mL
- MIC (Staphylococcus aureus [9]): > 256 µg/mL
- MIC (Staphylococcus aureus [10]): > 256 µg/mL
